From ChEMBL document CHEMBL1138319, “Synthesis and pharmacological evaluation of fluorescent and photoactivatable analogues of antiplasmodial naphthylisoquinolines” (J Med Chem, 2007)
Active and inactive are the calls of the source. The rule behind the calls is not given here.

Experiments:
L6 = assay: Cytotoxicity against rat L6 cells; format: cell-based
Outline: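 L-6 rat skeletal myoblast cell line; cytotoxicity values reported in µM.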

Plasmodium falciparum = assay: Antiplasmodial activity against Plasmodium falciparum in human red blood cells after 4 hrs; format: functional, organism-based
[1] = biological target: T1, Falcipain 2 (Plasmodium falciparum) (UniProt Q9N6S8); assay: Inhibition of Plasmodium falciparum recombinant cysteine protease falcipain-2
T1 sequence (whole entry): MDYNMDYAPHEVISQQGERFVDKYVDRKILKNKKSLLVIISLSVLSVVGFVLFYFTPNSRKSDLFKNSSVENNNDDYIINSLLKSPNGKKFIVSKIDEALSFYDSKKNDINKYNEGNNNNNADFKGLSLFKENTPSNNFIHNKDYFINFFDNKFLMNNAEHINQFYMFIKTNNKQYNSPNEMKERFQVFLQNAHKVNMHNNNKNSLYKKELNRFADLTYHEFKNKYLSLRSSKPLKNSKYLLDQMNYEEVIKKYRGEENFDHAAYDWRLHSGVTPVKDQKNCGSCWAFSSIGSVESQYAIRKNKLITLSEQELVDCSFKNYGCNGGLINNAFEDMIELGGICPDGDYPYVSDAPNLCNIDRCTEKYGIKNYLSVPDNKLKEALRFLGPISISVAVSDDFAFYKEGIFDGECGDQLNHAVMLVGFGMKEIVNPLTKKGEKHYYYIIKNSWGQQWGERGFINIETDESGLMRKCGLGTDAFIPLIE

SMILES | IC50 (Plasmodium falciparum) | Activity [1] | IC50 (L6)
COc1cc([C@@H]2c3cc4c(cc3[C@H](O)[C@H]3COC(=O)[C@H]23)OCO4)cc(OC)c1OC [PODOFILOX] | – | – | 7 nM
COc1cccc2c(-c3cc(CNCCCCCCNS(=O)(=O)c4cccc5c(N(C)C)cccc45)c4c(c3OCc3ccccc3)[C@@H](C)N(Cc3ccccc3)[C@H](C)C4)c(C)cc(OC)c12 | 45 nM | – | 2500 nM
COc1cccc2c(-c3cc(CCCOC(=O)N([C@@H](Cc4ccc(OCc5ccc(C(=O)c6ccccc6)cc5)cc4)C(=O)O)S(=O)(=O)c4cccc5c(N(C)C)cccc45)c4c(c3O)[C@@H](C)N[C@H](C)C4)c(C)cc(OC)c12 | 960 nM | – | 69500 nM

The next lines start with results.

IC50 (Plasmodium falciparum) | Activity [1] | SMILES | IC50 (L6)
602 nM | – | COc1cccc2c(-c3cc(CNCCCCCCNS(=O)(=O)c4cccc5c(N(C)C)cccc45)c4c(c3O)[C@@H](C)N[C@H](C)C4)c(C)cc(OC)c12 | 16500 nM
2420 nM | – | COc1cccc2c(-c3cc(CCCO)c4c(c3O)[C@@H](C)N[C@H](C)C4)c(C)cc(OC)c12 | 99000 nM
381 nM | inactive | COc1cccc2c(-c3ccc4c(c3O)[C@@H](C)N[C@H](C)C4)c(C)cc(OC)c12 [DIONCOPHYLLINE A] | 29100 nM
190 nM | – | COC(=O)/C=C/c1cc(-c2c(C)cc(OC)c3c(OC)cccc23)c(OCc2ccccc2)c2c1C[C@@H](C)N(Cc1ccccc1)[C@@H]2C | > 140000 nM
